ChEMBL document CHEMBL1821673, “Development of β-amino alcohol derivatives that inhibit Toll-like receptor 4 mediated inflammatory response as potential antiseptics” (J Med Chem, 2011)
pIC50: −log10 of the molar value. The source made the active and inactive calls. The calls are words filed in the database; no cut-off is given here.

Tests used:
Toll-like receptor 4 [1] = target: T1, Toll-like receptor 4 (Homo sapiens, UniProt O00206); experiment: Inhibition of LPS-induced TLR4 activation in human whole blood assessed as inhibition of IL-8 release preincubated for 5 to 10 mins
Summary of the method: (§1)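 Fresh human blood anticoagulated with lepirudin, preincubated with compound 5–10 min at 37 °C, then stimulated with 100 ng/mL ultrapure E. coli 0111:B4 LPS, rotating 2 h at 37 °C. Stopped with EDTA 10 mM final; plasma TNF-α, IL-8 and IL-6 measured by singleplex Bio-plex, expressed as % of LPS without inhibitor. n = 3 or 9, paired two-sided t-test.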

Toll-like receptor 4 [2] = target: T1, Toll-like receptor 4; experiment: Inhibition of LPS-induced TLR4 activation in human whole blood assessed as inhibition of TNFalpha release at 250 uM preincubated for 5 to 10 mins; summary of the method: as §1
Toll-like receptor 4 [3] = target: T1, Toll-like receptor 4; experiment: Inhibition of LPS-induced TLR4 activation in human whole blood assessed as inhibition of IL-8 release at 500 uM preincubated for 5 to 10 mins; summary of the method: as §1
Toll-like receptor 4 [4] = target: T1, Toll-like receptor 4; experiment: Inhibition of LPS-induced TLR4 activation in human whole blood assessed as inhibition of IL-6 release at 500 uM preincubated for 5 to 10 mins; summary of the method: as §1
Toll-like receptor 4 [5] = target: T1, Toll-like receptor 4; experiment: Inhibition of LPS-induced TLR4 activation in human whole blood assessed as inhibition of IL-6 release at 250 uM preincubated for 5 to 10 mins; summary of the method: as §1
Toll-like receptor 4 [6] = target: T1, Toll-like receptor 4; experiment: Inhibition of LPS-induced TLR4 activation in human whole blood assessed as reduction in plasma IL-8 level at 250 uM preincubated for 5 to 10 mins; summary of the method: as §1
Toll-like receptor 4 [7] = target: T1, Toll-like receptor 4; experiment: Inhibition of LPS-induced TLR4 activation in human whole blood assessed as reduction in plasma TNFalpha level at 250 uM preincubated for 5 to 10 mins; summary of the method: as §1
[8] = Octanol/water distribution coefficient, log D of the compound at pH 7.4; format: physicochemical
Summary of the method: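 Octanol/water distribution measured at pH 7.4.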

MDCK = experiment: Permeability across apical to basolateral side of MDCK cells expressing MDR1 at 5 uM; format: ADME, cell-based, Canis lupus familiaris; settings: dog
Summary of the method: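 MDR1-MDCK monolayer; transport measured in apical-to-basolateral and basolateral-to-apical directions at 5 µM.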

Liver microsomes = experiment: Intrinsic clearance in human liver microsomes at 1 uM after 60 mins by LC-MS/MS analysis; format: ADME, Microsome; settings: 1 h
Summary of the method: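 1 µM in <0.25% DMSO, 37 °C, human liver microsomes 0.5 mg/mL protein, started with cofactors. Time points 0, 10, 20, 30 and 60 min; NADPH addition confirmed by fluorimetry. LC-MS/MS peak-area ratio to internal standard; CLint = k/P.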

Liver [9] = experiment: Intrinsic clearance in human liver S9 fractions at 1 uM after 60 mins by LC-MS/MS analysis; format: ADME, subcellular, S9 fraction; settings: s9, 1 h
Summary of the method: (§2)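 1 µM in <0.25% DMSO, 37 °C, pooled rat or human S9 at 1 mg/mL, with 1 mM each of NADPH, UDPGA, PAPS and GSH. Sampled at 0, 10, 20, 30 and 60 min; peak-area ratio to internal standard by LC-MS/MS without a standard curve. CLint = k/P.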

Liver [10] = experiment: Intrinsic clearance in rat liver S9 fractions at 1 uM after 60 mins by LC-MS/MS analysis; format: ADME, subcellular, S9 fraction; settings: s9, 1 h; summary of the method: as §2
Cytochrome P450 2C9 = Cytochrome P450 2C9 (Homo sapiens, UniProt P11712); experiment: Inhibition of CYP2C9 in human liver microsomes using diclofenac as probe; format: ADME, Microsome
Cytochrome P450 2C19 = Cytochrome P450 2C19 (Homo sapiens, UniProt P33261); experiment: Inhibition of CYP2C19 in human liver microsomes using S-mephenytoin as probe; format: ADME, Microsome
Cytochrome P450 2D6 = Cytochrome P450 2D6 (Homo sapiens, UniProt P10635); experiment: Inhibition of CYP2D6 in human liver microsomes using bufuralol as probe; format: ADME, Microsome
[11] = target: RAC-alpha serine/threonine-protein kinase (Homo sapiens) (UniProt P31749); experiment: Inhibition of AKT1 at 28 uM by luciferase fragment complementation assay
[12] = target: Calcium/calmodulin-dependent protein kinase type 1 (Homo sapiens) (UniProt Q14012); experiment: Inhibition of CAMK1 at 28 uM by luciferase fragment complementation assay
[13] = target: Discoidin domain-containing receptor 2 (Homo sapiens) (UniProt Q16832); experiment: Inhibition of DDR2 at 28 uM by luciferase fragment complementation assay
[14] = target: Glycogen synthase kinase-3 alpha (Homo sapiens) (UniProt P49840); experiment: Inhibition of GSK3alpha at 28 uM by luciferase fragment complementation assay
[15] = target: Mitogen-activated protein kinase 1 (Homo sapiens) (UniProt P28482); experiment: Inhibition of MAPK1 at 28 uM by luciferase fragment complementation assay
[16] = target: Hepatocyte growth factor receptor (Homo sapiens) (UniProt P08581); experiment: Inhibition of MET at 28 uM by luciferase fragment complementation assay
[17] = target: Serine/threonine-protein kinase PAK 1 (Homo sapiens) (UniProt Q13153); experiment: Inhibition of PAK1 at 28 uM by luciferase fragment complementation assay
[18] = target: Platelet-derived growth factor receptor beta (Homo sapiens) (UniProt P09619); experiment: Inhibition of PDGFRB at 28 uM by luciferase fragment complementation assay
[19] = target: Serine/threonine-protein kinase pim-1 (Homo sapiens) (UniProt P11309); experiment: Inhibition of PIM1 at 28 uM by luciferase fragment complementation assay
[20] = target: Protein kinase C gamma type (Homo sapiens) (UniProt P05129); experiment: Inhibition of PKCgamma at 28 uM by luciferase fragment complementation assay
[21] = target: Serine/threonine-protein kinase PLK4 (Homo sapiens) (UniProt O00444); experiment: Inhibition of PLK4 at 28 uM by luciferase fragment complementation assay
[22] = target: Proto-oncogene tyrosine-protein kinase Src (Homo sapiens) (UniProt P12931); experiment: Inhibition of SRC at 28 uM by luciferase fragment complementation assay
Blood = experiment: Cytotoxicity against human whole blood assessed as hemolysis at 1 mM; format: tissue-based; settings: 1000 µM
Summary of the method: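 Human whole blood anticoagulated with lepirudin, exposed to compound at up to 1 mM; hemolysis checked.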

T1 sequence (O00206 whole entry): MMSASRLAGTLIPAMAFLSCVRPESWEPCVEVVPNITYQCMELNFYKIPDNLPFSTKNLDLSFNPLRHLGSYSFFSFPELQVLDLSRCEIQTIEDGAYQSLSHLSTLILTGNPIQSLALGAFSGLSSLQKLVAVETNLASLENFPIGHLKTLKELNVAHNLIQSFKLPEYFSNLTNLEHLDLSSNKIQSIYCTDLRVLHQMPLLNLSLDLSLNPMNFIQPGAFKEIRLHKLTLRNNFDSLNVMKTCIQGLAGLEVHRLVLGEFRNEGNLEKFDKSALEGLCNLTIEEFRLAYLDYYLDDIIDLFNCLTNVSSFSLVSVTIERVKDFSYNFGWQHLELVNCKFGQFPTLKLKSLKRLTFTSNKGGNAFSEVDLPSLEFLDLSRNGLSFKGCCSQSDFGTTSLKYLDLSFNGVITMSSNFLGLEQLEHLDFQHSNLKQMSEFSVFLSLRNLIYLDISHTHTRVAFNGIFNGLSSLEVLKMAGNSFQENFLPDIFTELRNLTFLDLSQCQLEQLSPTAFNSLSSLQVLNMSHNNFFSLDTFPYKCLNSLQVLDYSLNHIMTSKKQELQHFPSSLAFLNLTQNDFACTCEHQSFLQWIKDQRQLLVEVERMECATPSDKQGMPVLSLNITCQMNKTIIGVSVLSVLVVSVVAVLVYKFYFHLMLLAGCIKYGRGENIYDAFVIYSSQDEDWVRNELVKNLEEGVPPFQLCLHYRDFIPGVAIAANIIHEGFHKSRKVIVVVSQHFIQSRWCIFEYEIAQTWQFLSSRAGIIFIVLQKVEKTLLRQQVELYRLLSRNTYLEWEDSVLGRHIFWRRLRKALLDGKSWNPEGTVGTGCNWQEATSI
Sequence of Hepatocyte growth factor receptor (Homo sapiens) (P08581 whole entry, the tested form may be a part): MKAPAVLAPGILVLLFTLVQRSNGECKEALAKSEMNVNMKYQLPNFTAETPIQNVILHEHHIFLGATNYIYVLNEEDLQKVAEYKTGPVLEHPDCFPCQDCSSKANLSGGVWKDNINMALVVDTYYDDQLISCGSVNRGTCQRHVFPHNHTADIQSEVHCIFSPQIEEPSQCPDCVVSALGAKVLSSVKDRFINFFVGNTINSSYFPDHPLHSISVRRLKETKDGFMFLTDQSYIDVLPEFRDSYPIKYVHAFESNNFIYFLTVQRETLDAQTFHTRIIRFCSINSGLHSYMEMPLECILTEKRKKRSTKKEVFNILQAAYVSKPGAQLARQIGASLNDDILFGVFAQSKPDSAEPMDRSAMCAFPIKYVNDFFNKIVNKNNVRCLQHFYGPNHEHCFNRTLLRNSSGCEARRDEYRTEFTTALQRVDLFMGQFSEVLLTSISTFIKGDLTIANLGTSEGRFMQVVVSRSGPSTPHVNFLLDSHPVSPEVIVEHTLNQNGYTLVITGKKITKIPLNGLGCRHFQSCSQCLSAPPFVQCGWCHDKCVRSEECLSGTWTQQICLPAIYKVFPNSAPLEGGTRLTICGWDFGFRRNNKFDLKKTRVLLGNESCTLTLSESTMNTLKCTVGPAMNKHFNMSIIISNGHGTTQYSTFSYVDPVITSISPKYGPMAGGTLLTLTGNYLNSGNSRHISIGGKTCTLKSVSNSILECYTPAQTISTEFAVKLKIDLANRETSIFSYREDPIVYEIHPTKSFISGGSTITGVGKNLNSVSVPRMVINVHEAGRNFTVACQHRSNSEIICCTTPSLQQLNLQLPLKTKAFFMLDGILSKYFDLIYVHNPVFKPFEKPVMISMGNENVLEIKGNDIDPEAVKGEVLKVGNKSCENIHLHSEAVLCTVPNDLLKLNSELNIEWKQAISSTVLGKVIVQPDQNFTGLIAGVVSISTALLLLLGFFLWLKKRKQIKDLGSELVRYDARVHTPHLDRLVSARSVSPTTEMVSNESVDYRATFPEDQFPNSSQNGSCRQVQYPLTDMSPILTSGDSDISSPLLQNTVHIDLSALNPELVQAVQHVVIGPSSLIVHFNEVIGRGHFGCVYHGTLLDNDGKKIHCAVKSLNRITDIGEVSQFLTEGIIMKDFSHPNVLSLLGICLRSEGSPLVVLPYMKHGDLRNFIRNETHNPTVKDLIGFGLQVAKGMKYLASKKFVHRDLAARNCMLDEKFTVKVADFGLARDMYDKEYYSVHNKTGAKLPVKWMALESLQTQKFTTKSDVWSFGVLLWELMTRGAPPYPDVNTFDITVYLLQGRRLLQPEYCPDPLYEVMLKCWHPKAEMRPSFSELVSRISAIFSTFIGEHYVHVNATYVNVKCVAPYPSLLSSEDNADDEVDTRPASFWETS
Sequence of Cytochrome P450 2D6 (P10635 whole entry, the tested form may be a part): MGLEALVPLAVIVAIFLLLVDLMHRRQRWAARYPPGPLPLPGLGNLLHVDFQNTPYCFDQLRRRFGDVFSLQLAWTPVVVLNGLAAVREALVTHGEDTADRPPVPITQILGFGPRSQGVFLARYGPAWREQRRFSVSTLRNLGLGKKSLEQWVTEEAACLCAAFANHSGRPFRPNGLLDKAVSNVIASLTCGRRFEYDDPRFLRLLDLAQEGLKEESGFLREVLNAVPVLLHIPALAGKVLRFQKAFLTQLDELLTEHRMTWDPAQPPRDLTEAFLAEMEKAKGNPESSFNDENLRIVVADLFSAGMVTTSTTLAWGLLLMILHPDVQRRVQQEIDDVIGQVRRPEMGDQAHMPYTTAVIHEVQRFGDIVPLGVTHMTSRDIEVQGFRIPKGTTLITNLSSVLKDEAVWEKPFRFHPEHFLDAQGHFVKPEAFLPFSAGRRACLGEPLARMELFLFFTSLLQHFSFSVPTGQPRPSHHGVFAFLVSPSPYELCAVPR
Sequence of Discoidin domain-containing receptor 2 (Homo sapiens) (Q16832 whole entry, the tested form may be a part): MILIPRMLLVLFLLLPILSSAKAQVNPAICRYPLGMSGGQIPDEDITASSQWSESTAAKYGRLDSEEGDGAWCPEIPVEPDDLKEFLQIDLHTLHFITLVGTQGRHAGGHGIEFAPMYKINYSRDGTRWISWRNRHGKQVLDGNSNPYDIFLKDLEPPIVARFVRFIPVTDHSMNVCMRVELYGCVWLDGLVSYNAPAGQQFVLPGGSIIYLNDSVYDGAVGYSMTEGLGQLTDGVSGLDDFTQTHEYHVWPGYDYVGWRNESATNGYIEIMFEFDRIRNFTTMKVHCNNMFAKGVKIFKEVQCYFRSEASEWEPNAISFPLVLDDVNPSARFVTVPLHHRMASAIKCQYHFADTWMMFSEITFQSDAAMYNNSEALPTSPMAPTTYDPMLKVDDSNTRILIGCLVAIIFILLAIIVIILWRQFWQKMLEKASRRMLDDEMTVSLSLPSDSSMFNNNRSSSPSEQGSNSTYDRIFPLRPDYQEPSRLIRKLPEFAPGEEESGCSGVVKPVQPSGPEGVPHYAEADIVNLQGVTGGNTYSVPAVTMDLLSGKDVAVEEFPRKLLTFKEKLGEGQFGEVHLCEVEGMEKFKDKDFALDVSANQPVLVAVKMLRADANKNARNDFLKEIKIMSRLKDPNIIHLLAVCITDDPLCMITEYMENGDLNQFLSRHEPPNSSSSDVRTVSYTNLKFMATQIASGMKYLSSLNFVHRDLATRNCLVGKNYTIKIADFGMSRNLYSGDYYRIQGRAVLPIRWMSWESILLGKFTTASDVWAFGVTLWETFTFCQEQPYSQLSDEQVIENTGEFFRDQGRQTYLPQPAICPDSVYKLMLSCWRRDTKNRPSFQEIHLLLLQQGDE
Sequence of Calcium/calmodulin-dependent protein kinase type 1 (Homo sapiens) (Q14012 whole entry, looked up, the tested form may be a part): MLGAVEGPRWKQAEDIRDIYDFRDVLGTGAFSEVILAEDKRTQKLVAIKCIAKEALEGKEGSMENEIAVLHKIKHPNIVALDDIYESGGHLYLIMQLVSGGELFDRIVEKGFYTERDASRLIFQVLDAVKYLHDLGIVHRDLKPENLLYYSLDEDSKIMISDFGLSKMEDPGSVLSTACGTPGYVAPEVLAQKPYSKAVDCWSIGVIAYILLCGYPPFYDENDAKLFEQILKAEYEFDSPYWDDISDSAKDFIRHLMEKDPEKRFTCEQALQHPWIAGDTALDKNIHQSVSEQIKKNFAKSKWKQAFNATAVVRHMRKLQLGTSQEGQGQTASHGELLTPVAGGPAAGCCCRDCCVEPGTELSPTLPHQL
Sequence of Mitogen-activated protein kinase 1 (Homo sapiens) (P28482 whole entry, the tested form may be a part): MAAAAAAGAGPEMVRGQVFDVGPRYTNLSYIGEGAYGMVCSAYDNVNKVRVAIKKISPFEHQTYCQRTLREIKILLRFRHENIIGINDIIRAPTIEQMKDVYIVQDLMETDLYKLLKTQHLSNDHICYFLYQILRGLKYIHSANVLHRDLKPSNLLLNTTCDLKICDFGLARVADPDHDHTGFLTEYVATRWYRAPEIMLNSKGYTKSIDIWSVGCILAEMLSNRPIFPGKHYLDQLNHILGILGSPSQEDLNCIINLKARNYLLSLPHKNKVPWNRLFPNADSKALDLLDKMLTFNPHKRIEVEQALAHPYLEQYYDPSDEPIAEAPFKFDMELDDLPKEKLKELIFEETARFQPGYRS

## CCOc1ccc(OCC(O)CN(C)Cc2c(C)nn(Cc3ccccc3Cl)c2C)cc1 (racemic)
Toll-like receptor 4 [1]
  pIC50: 3.96
  inhibition: Dose-dependent effect
Toll-like receptor 4 [2]
  inhibition: Active
Toll-like receptor 4 [3]
  inhibition: Active
Toll-like receptor 4 [4]
  inhibition: Active
Toll-like receptor 4 [5]
  inhibition: inactive
Toll-like receptor 4 [6]
  inhibition: 65%
Toll-like receptor 4 [7]
  inhibition: 43%
[8]
  logD: 3.36
MDCK
  permeability: permeable
Liver microsomes
  CL: > 700 µL/min/mg
Liver [9]
  CL: 300 µL/min/mg
Liver [10]
  CL: > 350 µL/min/mg
Cytochrome P450 2C9
  pIC50: 4.37
Cytochrome P450 2C19
  pIC50: 4.70
Cytochrome P450 2D6
  pIC50: 4.49
[11]
  inhibition: ≤ 27%
[12]
  inhibition: ≤ 27%
[13]
  inhibition: ≤ 27%
[14]
  inhibition: ≤ 27%
[15]
  inhibition: ≤ 27%
[16]
  inhibition: ≤ 27%
[17]
  inhibition: ≤ 27%
[18]
  inhibition: ≤ 27%
[19]
  inhibition: ≤ 27%
[20]
  inhibition: ≤ 27%
[21]
  inhibition: ≤ 27%
[22]
  inhibition: ≤ 27%
Blood
  Activity: Non-toxic
